From ChEMBL document CHEMBL1671695, “Specificity of induction of the vanA and vanB operons in vancomycin-resistant enterococci by telavancin” (Antimicrob Agents Chemother, 2010)
In brackets after ≈: the same amount, converted by molar mass. Activity calls are given as the source filed them. The rule behind the calls is not given here.

What was measured:
[1] = system: Enterococcus faecalis; assay: Induction of VanX activity in Enterococcus faecalis BM4110 expressing VanA and harboring transposon tn1546 at 0.4 times MIC by Western blotting relative to uninduced control; format: functional
Procedure, shortened: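 Cells grown in BHI at 37°C with telavancin, harvested and treated with mutanolysin, then sonicated. Soluble extract (35 ng protein) was run on a 4–12% polyacrylamide gel and transferred to PVDF. Blot probed with affinity-purified polyclonal anti-VanX (1/5,000), then IRDye 800CW goat anti-rabbit IgG (1/10,000), with infrared fluorescence detection. VanX amount expressed relative to basal level without antibiotic.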

[2] = system: Enterococcus faecalis; assay: Induction of VanX activity in vancomycin susceptible Enterococcus faecalis BM4110 harboring Van A gene assessed as UDP-MurNAc-depsipeptide profile at 4 ug/ml […]; format: functional
Procedure, shortened: (§1)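 Ramoplanin (3 μg/ml) was then added for 15 min. Cytoplasmic precursors were extracted with 8% trichloroacetic acid (15 min, 4°C), desalted and run on HPLC. Each precursor is given as % of total late precursors (tetrapeptide, pentapeptide, pentadepsipeptide) from integrated peak areas.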

[3] = system: Enterococcus faecalis; assay: Induction of VanA activity in vancomycin susceptible Enterococcus faecalis BM4110 harboring Van A gene assessed as UDP-MurNAc-tetrapeptide profile at 4 ug/ml […]; format: functional; procedure, shortened: as §1
[4] = system: Enterococcus faecalis; assay: Induction of VanA activity in Enterococcus faecalis ATCC 51299 expressing Van B gene assessed as UDP-MurNAc-pentapeptide profile at 0.1 ug/ml […]; format: functional
Procedure, shortened: (§2)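 Ramoplanin (3 μg/ml) was then added for 15 min. Cytoplasmic precursors were extracted with 8% TCA (15 min, 4°C), desalted and analysed by HPLC. Each precursor (tetrapeptide, pentapeptide, pentadepsipeptide) is expressed as a percentage of total late precursors from integrated peak areas.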

[5] = system: Enterococcus faecalis; assay: Induction of VanX activity in Enterococcus faecalis ATCC 51575 expressing Van B gene at 0.3 times MIC by high-performance liquid chromatography; format: functional, organism-based
[6] = system: Enterococcus faecalis; assay: Antimicrobial activity against Enterococcus faecalis BM4110 expressing VanA and harboring transposon tn1546 by broth microdilution method; format: functional
Procedure, shortened: (§3)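 Broth microdilution MIC per CLSI-approved methods; strains maintained on tryptic soy agar with 5% sheep blood at 37°C.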

[7] = system: Enterococcus faecalis; assay: Induction of D,D-dipeptidase activity in Enterococcus faecalis BM4110 expressing VanA and harboring transposon tn1546 at 0.4 times MIC by Western blotting relative to uninduced control; format: functional
[8] = system: Enterococcus faecalis; assay: Induction of VanA activity in Enterococcus faecalis ATCC 51575 expressing Van B gene assessed as UDP-MurNAc-pentapeptide profile at 0.1 ug/ml […]; format: functional
[9] = system: Enterococcus faecalis; assay: Antimicrobial activity against Enterococcus faecalis ATCC 51299 by broth microdilution method; format: functional; procedure, shortened: as §3
[10] = system: Enterococcus faecium; assay: Induction of VanA activity in Enterococcus faecium ATCC 51559 expressing Van A gene assessed as UDP-MurNAc-tetrapeptide profile at 4 ug/ml […]; format: functional; procedure, shortened: as §2
[11] = system: Enterococcus faecium; assay: Induction of VanX activity in Enterococcus faecium ATCC 51559 expressing Van A gene assessed as UDP-MurNAc-depsipeptide profile at 4 ug/ml […]; format: functional; procedure, shortened: as §2
[12] = system: Enterococcus faecium; assay: Induction of VanA activity in Enterococcus faecium ATCC 51559 expressing Van A gene assessed as UDP-MurNAc-pentapeptide profile at 4 ug/ml […]; format: functional; procedure, shortened: as §2
[13] = system: Enterococcus faecalis; assay: Induction of VanA activity in vancomycin susceptible Enterococcus faecalis BM4110 assessed as UDP-MurNAc-pentapeptide profile at 0.1 ug/ml […]; format: functional; procedure, shortened: as §2
[14] = system: Enterococcus faecalis; assay: Antimicrobial activity against Enterococcus faecalis ATCC 51575 by broth microdilution method; format: functional
Procedure, shortened: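 Strains were grown on TSA with 5% sheep blood at 37°C. MIC was determined by broth microdilution following CLSI methods.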

[15] = system: Enterococcus faecium; assay: Antimicrobial activity against Enterococcus faecium ATCC 51559 by broth microdilution method; format: functional; procedure, shortened: as §3
[16] = system: Enterococcus faecalis; assay: Induction of VanX activity in Enterococcus faecalis ATCC 51299 expressing Van B gene at 0.3 times MIC by high-performance liquid chromatography; format: functional, organism-based
[17] = system: Enterococcus faecalis; assay: Antimicrobial activity against streptomycin-resistant, vancomycin-susceptible Enterococcus faecalis BM4110 by broth microdilution method; format: functional; procedure, shortened: as §3
[18] = system: Enterococcus faecalis; assay: Induction of VanX activity in Enterococcus faecalis ATCC 51575 expressing Van B gene assessed as UDP-MurNAc-depsipeptide profile at 16 ug/ml […]; format: functional; procedure, shortened: as §1
[19] = system: Enterococcus faecalis; assay: Induction of VanA activity in Enterococcus faecalis ATCC 51299 expressing Van B gene assessed as UDP-MurNAc-tetrapeptide profile at 3 ug/ml […]; format: functional; procedure, shortened: as §1
[20] = system: Enterococcus faecalis; assay: Induction of VanX activity in Enterococcus faecalis ATCC 51575 expressing Van B gene by high-performance liquid chromatography; format: functional, organism-based
[21] = system: Enterococcus faecium; assay: Induction of VanX activity in Enterococcus faecium ATCC 51559 expressing Van A gene by high-performance liquid chromatography; format: functional, organism-based
[22] = system: Enterococcus faecalis; assay: Induction of VanA activity in vancomycin susceptible Enterococcus faecalis BM4110 harboring Van A gene assessed as UDP-MurNAc-tetrapeptide profile at 64 ug/ml […]; format: functional; procedure, shortened: as §1
[23] = system: Enterococcus faecalis; assay: Induction of VanA activity in vancomycin susceptible Enterococcus faecalis BM4110 assessed as UDP-MurNAc-pentapeptide profile at 1 ug/ml […]; format: functional; procedure, shortened: as §1
[24] = system: Enterococcus faecium; assay: Induction of VanX activity in Enterococcus faecium ATCC 51559 expressing Van A gene assessed as UDP-MurNAc-depsipeptide profile at 64 ug/ml […]; format: functional; procedure, shortened: as §1
[25] = system: Enterococcus faecalis; assay: Induction of VanA activity in Enterococcus faecalis ATCC 51299 expressing Van B gene assessed as UDP-MurNAc-pentapeptide profile at 3 ug/ml […]; format: functional; procedure, shortened: as §1
[26] = biological target: T1, D-alanyl-D-alanine dipeptidase (Enterococcus faecium, UniProt Q06241); assay: Inhibition of D,D-dipeptidase activity Van X in Enterococcus faecium ATCC 51559 using D-alanyl-(R)-phenylthioglycine substrate
T1 sequence (Q06241 whole entry): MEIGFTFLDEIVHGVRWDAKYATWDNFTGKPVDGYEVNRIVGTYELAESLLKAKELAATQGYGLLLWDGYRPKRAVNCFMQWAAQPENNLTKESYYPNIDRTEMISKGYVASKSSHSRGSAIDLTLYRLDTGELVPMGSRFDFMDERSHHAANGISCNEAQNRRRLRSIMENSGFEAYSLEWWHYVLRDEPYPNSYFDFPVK
Procedure, shortened: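 Continuous DTNB-coupled VanX assay on soluble extract (100 mM Tris pH 7.5, 412 nm, 22°C). d-Alanyl-(R)-phenylthioglycine was 0.125–0.75 mM and the phosphonamidate inhibitor N-[(1-aminoethyl)hydroxyphosphinyl]-d-alanine 25–324 μM. Ki came from fitting initial rates to a competitive inhibition model.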

[27] = system: Enterococcus faecalis; assay: Induction of VanA activity in Enterococcus faecalis ATCC 51575 expressing Van B gene assessed as UDP-MurNAc-pentapeptide profile at 16 ug/ml […]; format: functional; procedure, shortened: as §1
[28] = system: Enterococcus faecalis; assay: Induction of VanX activity in Enterococcus faecalis BM4110 expressing Van A gene by high-performance liquid chromatography; format: functional, organism-based
[29] = system: Enterococcus faecalis; assay: Induction of VanX activity in Enterococcus faecalis ATCC 51299 expressing Van B gene assessed as UDP-MurNAc-depsipeptide profile at 3 ug/ml […]; format: functional; procedure, shortened: as §1
[30] = system: Enterococcus faecalis; assay: Induction of VanA activity in Enterococcus faecalis ATCC 51575 expressing Van B gene assessed as UDP-MurNAc-tetrapeptide profile at 16 ug/ml […]; format: functional; procedure, shortened: as §1
[31] = system: Enterococcus faecalis; assay: Induction of VanX activity in vancomycin susceptible Enterococcus faecalis BM4110 harboring Van A gene assessed as UDP-MurNAc-depsipeptide profile at 64 ug/ml […]; format: functional; procedure, shortened: as §1
[32] = system: Enterococcus faecium; assay: Induction of VanA activity in Enterococcus faecium ATCC 51559 expressing Van A gene assessed as UDP-MurNAc-tetrapeptide profile at 64 ug/ml […]; format: functional; procedure, shortened: as §1
[33] = system: Enterococcus faecalis; assay: Induction of VanX activity in Enterococcus faecalis ATCC 51299 expressing Van B gene by high-performance liquid chromatography; format: functional, organism-based

In the case of `CCCCCCCCCCNCCN[C@@]1(C)C[C@H](O[C@H]2[C@H](Oc3c4cc5cc3Oc3ccc(cc3Cl)[C@@H](O)[C@@H](NC(=O)[C@@H](CC(C)C)NC)C(=O)N[C@@H](CC(N)=O)C(=O)N[C@H]5C(=O)N[C@H]3C(=O)N[C@H](C(=O)N[C@H](C(=O)O)c5cc(O)c(CNCP(=O)(O)O)c(O)c5-c5cc3ccc5O)[C@H](O)c3ccc(c(Cl)c3)O4)O[C@H](CO)[C@@H](O)[C@@H]2O)O[C@@H](C)[C@H]1O` [TELAVANCIN], the “fold change (FC)” value [1] is reported as 4, the Activity [2] is reported as 74% and the Activity [3] is reported as 26%. For the same compound, the Activity [4] was 100%, the Activity [5] was “inactive” and the MIC [6] was 8 µg/mL (≈ 4.56 µM). For the same compound, the “fold change (FC)” value [7] was 6, the Activity [8] was 100% and the MIC [9] was 1 µg/mL (≈ 0.57 µM). It also gave an Activity [10] of 40%, an Activity [11] of 52% and an Activity [12] of 8%. For the same compound, the Activity [13] was 100%, the MIC [14] was 0.5 µg/mL (≈ 0.285 µM) and the MIC [15] was 8 µg/mL (≈ 4.56 µM). The Activity [16] was “inactive” and the MIC [17] was 1 µg/mL (≈ 0.57 µM).

With `CN[C@H](CC(C)C)C(=O)N[C@H]1C(=O)N[C@@H](CC(N)=O)C(=O)N[C@H]2C(=O)N[C@H]3C(=O)N[C@H](C(=O)N[C@H](C(=O)O)c4cc(O)cc(O)c4-c4cc3ccc4O)[C@H](O)c3ccc(c(Cl)c3)Oc3cc2cc(c3O[C@@H]2O[C@H](CO)[C@@H](O)[C@H](O)[C@H]2O[C@H]2C[C@](C)(N)[C@H](O)[C@H](C)O2)Oc2ccc(cc2Cl)[C@H]1O` [VANCOMYCIN] the Activity [18] was 86%, the Activity [19] was 6% and the Activity [20] was “Active”. The Activity [21] was “Dose-dependent effect”, the Activity [22] was 27% and the Activity [23] was 100%. For the same compound, the Activity [24] was 59%, the Activity [25] was 19% and the Ki [26] was 62 µM. The Activity [27] was 10%, the Activity [28] was “Dose-dependent effect” and the MIC [6] was 1020 µg/mL (≈ 707 µM). For the same compound, the Activity [29] was 75%, the Activity [30] was 4% and the MIC [9] was 16 µg/mL (≈ 11 µM). For the same compound, the Activity [31] was 73%, the Activity [32] was 41% and the Activity [33] was “Active”. It also gave an MIC [14] of 256 µg/mL (≈ 177 µM) and an MIC [17] of 2 µg/mL (≈ 1.38 µM).
